Laboratory results: ChEMBL document CHEMBL1153798, “Substituted tetrahydroquinolines as potent allosteric inhibitors of reverse transcriptase and its key mutants” (Bioorg Med Chem Lett, 2009)

What was measured:
[1] = tested on: Human immunodeficiency virus 1; assay: Antiviral activity against HIV1 3B infected human MT4 cells assessed as drug level required for 95% inhibition in the presence of 10% fetal bovine serum; type: functional
Procedure, shortened: (§1)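 Spread assay: MT-4 human T-lymphoid cells in RPMI 1640 with either 10% FBS or 50% NHS; CIC95 taken as the concentration blocking >95% of virus spread. Wild-type virus H9IIIB or R8 as stated per line. Geometric mean of at least two determinations, individual values within 25% of the mean.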

[2] = tested on: Human immunodeficiency virus 1; assay: Antiviral activity against HIV1 3B infected human MT4 cells assessed as drug level required for 95% inhibition in the presence of 50% normal human serum; type: functional; procedure, shortened: as §1
[3] = Protein binding in human plasma; type: ADME, cell-free; details: read-out: PB
[4] = tested on: Human immunodeficiency virus 1; assay: Antiviral activity against HIV1 R8 infected human MT4 cells assessed as drug level required for 95% inhibition in the presence of 10% fetal bovine serum; type: functional; procedure, shortened: as §1
[5] = tested on: Human immunodeficiency virus 1; assay: Antiviral activity against HIV1 R8 infected human MT4 cells assessed as drug level required for 95% inhibition in the presence of 50% normal human serum; type: functional; procedure, shortened: as §1
[6] = Inhibition of HIV1 reverse transcriptase K103 mutant
[7] = tested on: Human immunodeficiency virus 1; assay: Antiviral activity against HIV1 carrying reverse transcriptase V106A/G190A/F227L mutant infected human MT4 cells by phenoscreen assay in the presence of 40 percent normal human serum; type: functional, organism-based; details: Human immunodeficiency virus 1, MT4
Procedure, shortened: (§2)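 Phenotypic recombinant-virus assay (Phenoscreen, Monogram Bioscience), run with 40% normal human serum present. IC50 is the compound concentration in cell culture that inhibits viral replication by 50%.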

[8] = tested on: Human immunodeficiency virus 1; assay: Ratio of IC50 for HIV1 carrying reverse transcriptase Y188L mutant to IC50 for wild type HIV1 in the presence of 40% normal human serum; type: functional
[9] = tested on: Human immunodeficiency virus 1; assay: Antiviral activity against HIV1 carrying reverse transcriptase G190A mutant infected human MT4 cells by phenoscreen assay in the presence of 40 percent normal human serum; details: Human immunodeficiency virus 1, MT4
[10] = tested on: Human immunodeficiency virus 1; assay: Antiviral activity against HIV1 carrying reverse transcriptase G190S mutant infected human MT4 cells by phenoscreen assay in the presence of 40 percent normal human serum; details: Human immunodeficiency virus 1, MT4
[11] = Half life in Sprague-Dawley rat at 10 mg/kg, po and 2 mg/kg, iv; type: ADME, organism-based; details: in vivo
[12] = tested on: Human immunodeficiency virus 1; assay: Ratio of IC50 for HIV1 carrying reverse transcriptase Y181C/G190A mutant to IC50 for wild type HIV1 in the presence of 40% normal human serum; type: functional
[13] = tested on: Human immunodeficiency virus 1; assay: Ratio of IC50 for HIV1 carrying reverse transcriptase […]/G190A mutant to IC50 for wild type HIV1 in the presence of 40% normal human serum; type: functional
[14] = tested on: Human immunodeficiency virus 1; assay: Antiviral activity against HIV1 infected human MT4 cells by phenoscreen assay in the presence of 40 percent normal human serum; type: functional, organism-based; details: Human immunodeficiency virus 1, MT4
[15] = tested on: Human immunodeficiency virus 1; assay: Antiviral activity against HIV1 carrying reverse transcriptase K101E/G190A mutant infected human MT4 cells by phenoscreen assay in the presence of 40 percent normal human serum; details: Human immunodeficiency virus 1, MT4
[16] = tested on: Human immunodeficiency virus 1; assay: Antiviral activity against HIV1 carrying reverse transcriptase Y181C mutant infected human MT4 cells by phenoscreen assay in the presence of 40 percent normal human serum; type: functional, organism-based; details: Human immunodeficiency virus 1, MT4; procedure, shortened: as §2
[17] = tested on: Human immunodeficiency virus 1; assay: Ratio of IC50 for HIV1 carrying reverse transcriptase K103N mutant to IC50 for wild type HIV1 in the presence of 40% normal human serum; type: functional
[18] = tested on: Human immunodeficiency virus 1; assay: Antiviral activity against HIV1 carrying reverse transcriptase […]/G190A mutant infected human MT4 cells in the presence of 40 percent normal human serum; type: functional; procedure, shortened: as §2
[19] = tested on: Human immunodeficiency virus 1; assay: Ratio of IC50 for HIV1 carrying reverse transcriptase K103N/V179E mutant to IC50 for wild type HIV1 in the presence of 40% normal human serum; type: functional
[20] = tested on: Human immunodeficiency virus 1; assay: Ratio of IC50 for HIV1 carrying reverse transcriptase […]/ Y181C/G190A mutant to IC50 for wild type HIV1 in the presence of 40% normal human serum; type: functional
[21] = tested on: Human immunodeficiency virus 1; assay: Antiviral activity against HIV1 carrying reverse transcriptase Y181C/G190A mutant infected human MT4 cells by phenoscreen assay in the presence of 40 percent normal human serum; type: functional, organism-based; details: Human immunodeficiency virus 1, MT4; procedure, shortened: as §2
[22] = tested on: Human immunodeficiency virus 1; assay: Ratio of IC50 for HIV1 carrying reverse transcriptase Y181C mutant to IC50 for wild type HIV1 in the presence of 40% normal human serum; type: functional
[23] = tested on: Human immunodeficiency virus 1; assay: Antiviral activity against HIV1 carrying reverse transcriptase K103N/P225H mutant infected human MT4 cells by phenoscreen assay in the presence of 40 percent normal human serum; type: functional, organism-based; details: Human immunodeficiency virus 1, MT4; procedure, shortened: as §2
[24] = tested on: Human immunodeficiency virus 1; assay: Antiviral activity against HIV1 carrying reverse transcriptase K103N/G190A mutant infected human MT4 cells by phenoscreen assay in the presence of 40 percent normal human serum; type: functional, organism-based; details: Human immunodeficiency virus 1, MT4; procedure, shortened: as §2
[25] = tested on: Human immunodeficiency virus 1; assay: Ratio of IC50 for HIV1 carrying reverse transcriptase V106A/G190A/F227L mutant to IC50 for wild type HIV1 in the presence of 40% normal human serum; type: functional
[26] = tested on: Human immunodeficiency virus 1; assay: Ratio of IC50 for HIV1 carrying reverse transcriptase K103N/G190A mutant to IC50 for wild type HIV1 in the presence of 40% normal human serum; type: functional
[27] = tested on: Human immunodeficiency virus 1; assay: Ratio of IC50 for HIV1 carrying reverse transcriptase K103N/P225H mutant to IC50 for wild type HIV1 in the presence of 40% normal human serum; type: functional
[28] = tested on: Rattus norvegicus; assay: Hepatic clearance in rat at 10 mg/kg, po and 2 mg/kg, iv; details: in vivo
[29] = tested on: Human immunodeficiency virus 1; assay: Antiviral activity against HIV1 carrying reverse transcriptase K103N mutant infected human MT4 cells by phenoscreen assay in the presence of 40 percent normal human serum; type: functional, organism-based; details: Human immunodeficiency virus 1, MT4; procedure, shortened: as §2
[30] = tested on: Human immunodeficiency virus 1; assay: Antiviral activity against HIV1 carrying reverse transcriptase K103N/V179E mutant infected human MT4 cells by phenoscreen assay in the presence of 40 percent normal human serum; type: functional, organism-based; details: Human immunodeficiency virus 1, MT4; procedure, shortened: as §2
[31] = tested on: Human immunodeficiency virus 1; assay: Ratio of IC50 for HIV1 carrying reverse transcriptase G190S mutant to IC50 for wild type HIV1 in the presence of 40% normal human serum; type: functional
[32] = tested on: Human immunodeficiency virus 1; assay: Ratio of IC50 for HIV1 carrying reverse transcriptase K103N/Y181C mutant to IC50 for wild type HIV1 in the presence of 40% normal human serum; type: functional
[33] = tested on: Human immunodeficiency virus 1; assay: Antiviral activity against HIV1 carrying reverse transcriptase K103N/ Y181C/G190A mutant infected human MT4 cells by phenoscreen assay in the presence of 40 percent normal human serum; type: functional, organism-based; details: Human immunodeficiency virus 1, MT4; procedure, shortened: as §2
[34] = tested on: Human immunodeficiency virus 1; assay: Ratio of IC50 for HIV1 carrying reverse transcriptase […] mutant to IC50 for wild type HIV1 in the presence of 40% normal human serum; type: functional
[35] = tested on: Human immunodeficiency virus 1; assay: Ratio of IC50 for HIV1 carrying reverse transcriptase G190A mutant to IC50 for wild type HIV1 in the presence of 40% normal human serum; type: functional
[36] = tested on: Human immunodeficiency virus 1; assay: Antiviral activity against HIV1 carrying reverse transcriptase Y188L mutant infected human MT4 cells by phenoscreen assay in the presence of 40 percent normal human serum; type: functional, organism-based; details: Human immunodeficiency virus 1, MT4; procedure, shortened: as §2
[37] = tested on: Human immunodeficiency virus 1; assay: Antiviral activity against HIV1 carrying reverse transcriptase […] mutant infected human MT4 cells by phenoscreen assay in the presence of 40 percent normal human serum; type: functional, organism-based; details: Human immunodeficiency virus 1, MT4; procedure, shortened: as §2
[38] = tested on: Human immunodeficiency virus 1; assay: Antiviral activity against HIV1 carrying reverse transcriptase K101E/ Y181C/G190A mutant infected human MT4 cells by phenoscreen assay in the presence of 40 percent normal human serum; details: Human immunodeficiency virus 1, MT4

## Cc1ccc2c(c1)CCCN2C(=O)SCC(=O)Nc1ccc(S(N)(=O)=O)cc1Cl
[1]
  ID95: 78 nM
[2]
  ID95: 396 nM
[3]
  fraction unbound: 0.01

## O=C(CSC(=O)N1CCCc2cc(Cl)cc(Cl)c21)Nc1ccc(C(=O)NCc2ccccc2)cc1Cl
[4]
  Activity: 63 nM
[5]
  Activity: 307 nM

## CS(=O)(=O)c1ccc(NC(=O)CSC(=O)N2CCCc3cc(Cl)cc(Cl)c32)c(Cl)c1
[6]
  IC50: 3 nM
[7]
  IC50: > 250 nM
[8]
  fold change (FC): >56
[9]
  IC50: 157 nM
[10]
  IC50: > 250 nM
[4]
  Activity: 5.6 nM
[11]
  half-life: 1.7 h
[12]
  fold change (FC): >56
[13]
  fold change (FC): >56
[14]
  IC50: 4.5 nM
[15]
  IC50: > 250 nM
[16]
  IC50: 86.6 nM
[17]
  fold change (FC): 0.4
[18]
  fold change (FC): >56
[19]
  fold change (FC): 1.7
[20]
  fold change (FC): >56
[21]
  IC50: > 250 nM
[22]
  fold change (FC): 19
[23]
  IC50: 9.3 nM
[24]
  IC50: 57.2 nM
[25]
  fold change (FC): >56
[26]
  fold change (FC): 21.3
[27]
  fold change (FC): 2.1
[28]
  CL: 84 mL/min/kg
[29]
  IC50: 2 nM
[30]
  IC50: 7.5 nM
[31]
  fold change (FC): >56
[5]
  Activity: 5.7 nM
[32]
  fold change (FC): 33.2
[33]
  IC50: > 250 nM
[34]
  fold change (FC): 11
[35]
  fold change (FC): 34.8
[36]
  IC50: > 250 nM
[37]
  IC50: 50.5 nM
[38]
  IC50: > 250 nM

## NCCCNC(=O)c1ccc(NC(=O)CSC(=O)N2CCCc3cc(Cl)cc(Cl)c32)c(Cl)c1
[4]
  Activity: 97 nM
[5]
  Activity: 34 nM
